Test results: ChEMBL document CHEMBL3792341, “Substituted quinazolinones as kinase inhibitors endowed with anti-fibrotic properties” (Eur J Med Chem, 2016)
Calls of active or inactive are those of the source. The rule behind the calls is not given here.

What was measured:
[1] = target: Vascular endothelial growth factor receptor 2 (Homo sapiens) (UniProt P35968); assay: Inhibition of human KDR using […] as substrate at 1 uM measured after 20 mins at 30 degC by liquid scintillation counting method in presence of [gamma-32P]-ATP
Vascular endothelial growth factor receptor 2 (Homo sapiens), sequence (P35968 whole entry): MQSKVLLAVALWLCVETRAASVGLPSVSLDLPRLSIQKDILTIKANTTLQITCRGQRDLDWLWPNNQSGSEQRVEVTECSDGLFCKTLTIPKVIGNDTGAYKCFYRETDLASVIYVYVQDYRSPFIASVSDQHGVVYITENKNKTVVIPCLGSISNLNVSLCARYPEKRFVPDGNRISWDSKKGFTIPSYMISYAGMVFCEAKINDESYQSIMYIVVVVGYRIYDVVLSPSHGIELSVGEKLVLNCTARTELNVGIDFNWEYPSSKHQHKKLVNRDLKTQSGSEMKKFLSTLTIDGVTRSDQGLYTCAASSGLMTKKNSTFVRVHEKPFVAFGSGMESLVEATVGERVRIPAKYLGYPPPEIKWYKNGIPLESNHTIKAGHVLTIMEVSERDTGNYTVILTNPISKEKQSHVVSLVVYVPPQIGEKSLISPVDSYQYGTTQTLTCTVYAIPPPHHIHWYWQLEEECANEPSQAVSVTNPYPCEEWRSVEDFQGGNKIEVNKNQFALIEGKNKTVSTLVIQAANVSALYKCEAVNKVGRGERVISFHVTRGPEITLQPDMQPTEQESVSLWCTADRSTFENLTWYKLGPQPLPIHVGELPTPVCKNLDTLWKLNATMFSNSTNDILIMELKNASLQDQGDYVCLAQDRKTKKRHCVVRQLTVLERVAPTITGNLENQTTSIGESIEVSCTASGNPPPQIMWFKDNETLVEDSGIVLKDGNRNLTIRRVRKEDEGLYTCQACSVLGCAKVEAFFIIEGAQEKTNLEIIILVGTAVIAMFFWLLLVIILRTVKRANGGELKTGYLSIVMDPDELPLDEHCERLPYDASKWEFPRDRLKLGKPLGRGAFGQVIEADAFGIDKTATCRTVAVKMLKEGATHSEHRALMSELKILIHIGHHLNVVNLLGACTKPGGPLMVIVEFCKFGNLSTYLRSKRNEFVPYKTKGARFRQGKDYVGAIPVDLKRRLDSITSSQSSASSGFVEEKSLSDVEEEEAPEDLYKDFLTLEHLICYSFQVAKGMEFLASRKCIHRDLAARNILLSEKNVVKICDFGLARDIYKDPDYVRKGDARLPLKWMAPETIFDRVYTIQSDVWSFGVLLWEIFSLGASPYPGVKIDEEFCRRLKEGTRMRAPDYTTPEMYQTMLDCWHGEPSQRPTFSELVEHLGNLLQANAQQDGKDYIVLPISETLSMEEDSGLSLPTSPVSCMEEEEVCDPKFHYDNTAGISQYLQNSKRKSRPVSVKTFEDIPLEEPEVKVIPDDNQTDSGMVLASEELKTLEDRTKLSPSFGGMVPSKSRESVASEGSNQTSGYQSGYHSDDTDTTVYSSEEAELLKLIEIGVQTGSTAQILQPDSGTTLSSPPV

[2] = target: Fibroblast growth factor receptor 1 (Homo sapiens) (UniProt P11362); assay: Inhibition of human FGFR1 using myelin basic protein as substrate at 1 uM measured after 20 mins at 30 degC by liquid scintillation counting method in presence of [gamma-32P]-ATP
Fibroblast growth factor receptor 1 (Homo sapiens), sequence (P11362 22-822 limits assumed): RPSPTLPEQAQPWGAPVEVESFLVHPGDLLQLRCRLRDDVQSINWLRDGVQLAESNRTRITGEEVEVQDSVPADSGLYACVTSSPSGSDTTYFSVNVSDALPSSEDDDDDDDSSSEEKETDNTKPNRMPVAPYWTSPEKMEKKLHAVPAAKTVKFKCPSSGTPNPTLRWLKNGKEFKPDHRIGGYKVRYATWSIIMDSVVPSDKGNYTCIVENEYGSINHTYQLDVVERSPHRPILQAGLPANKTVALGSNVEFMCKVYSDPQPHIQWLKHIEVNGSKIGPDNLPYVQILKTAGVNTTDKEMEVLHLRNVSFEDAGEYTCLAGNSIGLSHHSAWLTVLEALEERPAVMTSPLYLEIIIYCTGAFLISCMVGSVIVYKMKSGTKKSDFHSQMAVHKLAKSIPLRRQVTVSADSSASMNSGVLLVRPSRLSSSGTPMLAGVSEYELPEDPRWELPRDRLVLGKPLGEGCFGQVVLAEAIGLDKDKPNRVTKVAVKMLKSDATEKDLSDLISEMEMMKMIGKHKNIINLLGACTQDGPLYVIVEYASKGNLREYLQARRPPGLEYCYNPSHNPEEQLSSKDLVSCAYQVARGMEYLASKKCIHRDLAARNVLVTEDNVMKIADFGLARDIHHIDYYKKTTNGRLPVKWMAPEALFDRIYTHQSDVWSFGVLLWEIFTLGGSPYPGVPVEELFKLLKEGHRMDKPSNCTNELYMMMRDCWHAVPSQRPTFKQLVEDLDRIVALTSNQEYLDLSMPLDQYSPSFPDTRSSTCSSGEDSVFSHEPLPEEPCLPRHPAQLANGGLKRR

[3] = target: Tyrosine-protein kinase ABL1 (Homo sapiens) (UniProt P00519); assay: Inhibition of human Abl1 using myelin basic protein as substrate at 1 uM measured after 20 mins at 30 degC by liquid scintillation counting method in presence of [gamma-32P]-ATP
Tyrosine-protein kinase ABL1 (Homo sapiens), sequence (P00519 whole entry): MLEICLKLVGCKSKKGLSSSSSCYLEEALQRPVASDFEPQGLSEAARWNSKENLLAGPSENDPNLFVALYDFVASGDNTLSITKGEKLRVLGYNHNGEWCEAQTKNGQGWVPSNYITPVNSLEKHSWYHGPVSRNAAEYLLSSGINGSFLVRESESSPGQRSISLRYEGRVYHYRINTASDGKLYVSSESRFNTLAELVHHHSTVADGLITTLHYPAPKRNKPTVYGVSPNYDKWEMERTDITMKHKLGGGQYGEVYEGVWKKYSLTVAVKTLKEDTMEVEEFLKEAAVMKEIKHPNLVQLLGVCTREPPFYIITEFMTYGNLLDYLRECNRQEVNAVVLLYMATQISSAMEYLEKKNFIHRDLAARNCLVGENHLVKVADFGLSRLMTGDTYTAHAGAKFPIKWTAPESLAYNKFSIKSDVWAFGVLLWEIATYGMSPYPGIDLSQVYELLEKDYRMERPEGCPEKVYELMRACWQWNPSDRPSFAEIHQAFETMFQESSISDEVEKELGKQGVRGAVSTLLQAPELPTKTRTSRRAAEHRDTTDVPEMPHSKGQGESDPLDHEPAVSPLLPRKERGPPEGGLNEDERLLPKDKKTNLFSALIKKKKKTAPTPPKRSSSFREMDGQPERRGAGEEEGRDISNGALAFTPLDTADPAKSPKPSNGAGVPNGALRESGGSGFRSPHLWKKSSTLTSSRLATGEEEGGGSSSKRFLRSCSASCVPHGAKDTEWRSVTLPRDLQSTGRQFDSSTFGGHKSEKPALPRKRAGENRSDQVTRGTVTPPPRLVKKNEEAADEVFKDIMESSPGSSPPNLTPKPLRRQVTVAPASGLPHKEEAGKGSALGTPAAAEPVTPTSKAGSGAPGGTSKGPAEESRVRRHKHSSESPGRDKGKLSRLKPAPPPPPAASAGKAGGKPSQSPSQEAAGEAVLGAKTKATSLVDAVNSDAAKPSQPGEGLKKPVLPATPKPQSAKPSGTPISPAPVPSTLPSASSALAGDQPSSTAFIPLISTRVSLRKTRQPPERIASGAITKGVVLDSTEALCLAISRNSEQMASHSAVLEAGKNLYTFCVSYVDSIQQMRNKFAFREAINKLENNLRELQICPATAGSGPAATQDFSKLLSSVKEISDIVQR

[4] = target: Proto-oncogene tyrosine-protein kinase Src (Homo sapiens) (UniProt P12931); assay: Inhibition of human Src using myelin basic protein as substrate at 1 uM measured after 20 mins at 30 degC by liquid scintillation counting method in presence of [gamma-32P]-ATP
Proto-oncogene tyrosine-protein kinase Src (Homo sapiens), sequence (P12931 2-536 limits assumed): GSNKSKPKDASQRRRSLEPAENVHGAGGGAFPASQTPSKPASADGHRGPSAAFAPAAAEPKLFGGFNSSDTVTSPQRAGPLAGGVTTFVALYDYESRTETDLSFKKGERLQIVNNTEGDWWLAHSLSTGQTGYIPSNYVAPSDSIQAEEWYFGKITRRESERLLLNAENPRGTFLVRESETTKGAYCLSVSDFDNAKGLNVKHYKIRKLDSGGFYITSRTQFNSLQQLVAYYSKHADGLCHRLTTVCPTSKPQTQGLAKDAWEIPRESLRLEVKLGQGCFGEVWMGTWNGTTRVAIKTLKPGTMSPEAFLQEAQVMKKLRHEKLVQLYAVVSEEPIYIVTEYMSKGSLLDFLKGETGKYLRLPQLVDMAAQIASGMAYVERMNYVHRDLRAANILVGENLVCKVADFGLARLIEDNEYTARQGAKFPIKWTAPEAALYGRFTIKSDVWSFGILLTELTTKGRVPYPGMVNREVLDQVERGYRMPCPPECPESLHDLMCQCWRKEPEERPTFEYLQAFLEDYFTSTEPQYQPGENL

[5] = target: Platelet-derived growth factor receptor beta (Homo sapiens) (UniProt P09619); assay: Inhibition of human PDGFR-beta at 1 uM measured after 20 mins at 30 degC by liquid scintillation counting method in presence of [gamma-32P]-ATP
Platelet-derived growth factor receptor beta (Homo sapiens), sequence (P09619 whole entry): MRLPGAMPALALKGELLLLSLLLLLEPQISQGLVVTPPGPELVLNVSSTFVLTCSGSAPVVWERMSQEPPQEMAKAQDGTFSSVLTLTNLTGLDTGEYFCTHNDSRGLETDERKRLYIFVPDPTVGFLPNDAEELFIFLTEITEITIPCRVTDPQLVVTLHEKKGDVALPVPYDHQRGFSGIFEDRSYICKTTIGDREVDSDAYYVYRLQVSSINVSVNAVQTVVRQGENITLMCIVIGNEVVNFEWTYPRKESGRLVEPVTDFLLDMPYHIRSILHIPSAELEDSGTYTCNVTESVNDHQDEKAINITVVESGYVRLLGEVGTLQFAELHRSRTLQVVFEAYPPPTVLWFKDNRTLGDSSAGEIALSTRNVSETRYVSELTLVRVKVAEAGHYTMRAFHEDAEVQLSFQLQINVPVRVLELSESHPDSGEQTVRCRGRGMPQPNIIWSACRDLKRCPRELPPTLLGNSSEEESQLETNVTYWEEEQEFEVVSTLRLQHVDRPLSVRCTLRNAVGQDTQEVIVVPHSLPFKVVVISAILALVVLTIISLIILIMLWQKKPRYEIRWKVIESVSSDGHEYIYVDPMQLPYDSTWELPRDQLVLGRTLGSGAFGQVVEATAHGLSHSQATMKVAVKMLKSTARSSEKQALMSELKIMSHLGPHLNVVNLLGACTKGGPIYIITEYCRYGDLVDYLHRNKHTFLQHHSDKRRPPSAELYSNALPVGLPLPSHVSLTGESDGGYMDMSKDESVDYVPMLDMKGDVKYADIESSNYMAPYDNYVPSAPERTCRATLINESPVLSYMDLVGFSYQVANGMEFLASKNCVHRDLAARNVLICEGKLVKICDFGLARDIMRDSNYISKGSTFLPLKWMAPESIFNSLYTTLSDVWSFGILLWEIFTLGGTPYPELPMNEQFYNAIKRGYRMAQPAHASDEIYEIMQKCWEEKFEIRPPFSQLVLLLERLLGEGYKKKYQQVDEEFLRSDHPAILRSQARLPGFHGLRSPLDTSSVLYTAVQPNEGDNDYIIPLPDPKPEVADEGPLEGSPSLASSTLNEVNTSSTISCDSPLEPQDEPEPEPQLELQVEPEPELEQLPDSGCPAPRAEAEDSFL

[6] = target: Serine/threonine-protein kinase mTOR (Homo sapiens) (UniProt P42345); assay: Inhibition of human mTOR using PHAS-1 as substrate at 1 uM measured after 20 mins at 30 degC by liquid scintillation counting method in presence of [gamma-32P]-ATP
Homo sapiens [7] = species on record: Homo sapiens; assay: Inhibition of human PI3K using phosphatidylinositol 4,5-diphosphate as substrate at 1 uM measured after 20 mins at 30 degC by liquid scintillation counting method in presence of [gamma-32P]-ATP
[8] = Reduction of COL1A1 mRNA expression in healthy human HSC cells at 1 uM by RT-PCR analysis; type: functional, cell-based
In short: (§1)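 HSCs or ISEMFs were treated with compound for 24 h. Total RNA was extracted and DNase I-treated, then used for quantitative PCR of the target transcript. Values were normalized to 18S rRNA and relative change was calculated by the ΔΔCT method. Triplicate per isolated cell batch.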

[9] = Reduction of COL1A1 mRNA expression in crohn's disease patient isolated ISEMF at 1 uM by RT-PCR analysis; type: functional; details: Homo sapiens; in short: as §1
[10] = Reduction of COL1A1 mRNA expression in healthy human ISEMF at 1 uM by RT-PCR analysis; type: functional; in short: as §1
HSC = assay: Antiproliferative activity against VEGF induced human HSC cells at 1 uM after 72 hrs by carboxyfluorescein diacetate succinimidyl ester dye-based FACS flow cytometric method; type: functional, cell-based
In short: (§2)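 Primary human HSCs (from collagenase/pronase digests of non-pathological liver, Percoll gradient) or ISEMFs (from collagenase-digested gut biopsies, CD90-checked) were CFSE-loaded for 10 min at 37 °C in PBS with 0.1% BSA. Loading was quenched with 5 volumes of ice-cold medium. After 16 h, cells were washed and given compound plus 1 ng/ml VEGF for 72 h. Read-out was dye partitioning by flow cytometry, as % CFSE-positive cells. Duplicate per cell batch; mean ± SE.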

Homo sapiens [11] = species on record: Homo sapiens; assay: Antiproliferative activity against VEGF induced healthy human ISEMF at 1 uM after 72 hrs by carboxyfluorescein diacetate succinimidyl ester dye-based FACS flow cytometric method; type: functional; in short: as §2
Homo sapiens [12] = species on record: Homo sapiens; assay: Antiproliferative activity against VEGF induced crohn's disease patient isolated ISEMF at 1 uM after 72 hrs by carboxyfluorescein diacetate succinimidyl ester dye-based FACS flow cytometric method; type: functional; in short: as §2
[13] = Cytotoxicity against human HSC cells assessed as cell viability at 1 uM after 72 hrs by MTT assay; type: cell-based
In short: (§3)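 MTT viability in primary human HSCs or ISEMFs seeded at 2 × 10³ cells/well. Cells were exposed to compound for 72 h, then to MTT 0.50 mg/ml for 4 h. Viability is expressed as % of the respective untreated cells. Triplicate per isolated cell batch.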

[14] = Cytotoxicity against healthy human ISEMF assessed as cell viability at 1 uM after 72 hrs by MTT assay; in short: as §3
[15] = Cytotoxicity against crohn's disease patient isolated ISEMF assessed as cell viability at 1 uM after 72 hrs by MTT assay; details: human; in short: as §3
[16] = target: T1, MAP kinase p38 (Homo sapiens) (UniProt O15264+Q15759+Q16539+P53778); assay: Inhibition of p38 MAPK phosphorylation in human HSC cells at 1 uM after 4 hrs by western blotting analysis; type: cell-based
In short: (§4)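 Primary human cells were treated with compound for 4 h. Lysates were made in RIPA buffer with phosphatase and protease inhibitors and cleared by centrifugation. Proteins were run on 10% SDS-PAGE and blotted to nitrocellulose. Blots were probed for phospho-p38 MAPK with an HRP secondary and ECL detection, then reprobed for total p38 MAPK as loading control. Duplicate experiments.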

[17] = target: T1, MAP kinase p38 (Homo sapiens); assay: Inhibition of p38 MAPK phosphorylation in crohn's disease patient isolated ISEMF at 1 uM after 4 hrs by western blotting analysis; in short: as §4
[18] = Reduction of FN1 mRNA expression in human HSC cells at 1 uM by RT-PCR analysis; type: functional, cell-based; in short: as §1
[19] = Reduction of FN1 mRNA expression in healthy human ISEMF at 1 uM by RT-PCR analysis; type: functional; in short: as §1
[20] = Reduction of FN1 mRNA expression in crohn's disease patient isolated ISEMF at 1 uM by RT-PCR analysis; type: functional; details: Homo sapiens; in short: as §1
[21] = Reduction of TIMP1 mRNA expression in human HSC cells at 1 uM by RT-PCR analysis; type: functional, cell-based; in short: as §1
[22] = Reduction of TIMP1 mRNA expression in healthy human ISEMF at 1 uM by RT-PCR analysis; type: functional; in short: as §1
[23] = Reduction of TIMP1 mRNA expression in crohn's disease patient isolated ISEMF at 1 uM by RT-PCR analysis; type: functional; details: Homo sapiens; in short: as §1

inhibition [1] [%]	inhibition [2] [%]	inhibition [3] [%]	inhibition [4] [%]	inhibition [5] [%]	inhibition [6] [%]	inhibition (Homo sapiens [7]) [%]	inhibition [16]	inhibition [17]	SMILES	Activity (HSC)	Activity (Homo sapiens [11])	Activity (Homo sapiens [12])	Activity [13]	Activity [14]	Activity [15]	other results
44	8	0	0	0	33	5	Active	Active	COc1cc2ncn(CC(O)c3ccc(Br)cc3)c(=O)c2cc1OC (centres undefined)	Active	Active	Active	Non-toxic	Non-toxic	Non-toxic	Activity [8]: Active; Activity [9]: Active; Activity [10]: Active
24	13	0	3	37	30	25	Active	Active	COc1cc2ncn(Cc3cccnc3Br)c(=O)c2cc1OC	Active	Active	Active	Non-toxic	Non-toxic	Non-toxic	Activity [18]: Active; Activity [19]: inactive; Activity [20]: Active; Activity [21]: Active; Activity [22]: inactive; Activity [23]: Active
